{
  "source": "ChEMBL document CHEMBL1687823",
  "about": "“PA-824 exhibits time-dependent activity in a murine model of tuberculosis” (Antimicrob Agents Chemother, 2011)",
  "type_in_all_cases": "functional",
  "key": {"[1]": {"system": "Mycobacterium tuberculosis", "test": "Antitubercular activity against Mycobacterium tuberculosis H37Rv assessed as reduction in CFU count by agar proportion method", "method_in_brief": "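Agar proportion method on 7H11 agar with 10% OADC containing 2-fold drug dilutions (0.007–2.0 µg/ml). Plates inoculated with serial 100-fold dilutions of log-phase H37Rv broth culture (~10^8 CFU/ml). Drug-free and isoniazid plates as controls. CFU counted after 21 days at 37°C, 5% CO2. MIC is the lowest concentration giving <1% of drug-free CFU.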"}, "[2]": {"system": "Mycobacterium tuberculosis", "test": "Antitubercular activity against Mycobacterium tuberculosis H37Rv infected in BALB/c mouse assessed as reduction in log10 CFU count at 96 mg/kg, po for 5 days relative to control"}, "[3]": {"system": "Mycobacterium tuberculosis", "test": "Antitubercular activity against Mycobacterium tuberculosis H37Rv infected in BALB/c mouse assessed as reduction in log10 CFU count at 96 mg/kg, po bid", "method_in_brief": "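Female 6-week BALB/c mice were aerosol-infected with log-phase H37Rv, aiming to implant ~3.5 log10 CFU. Treatment began 14 days later: gavage of cyclodextrin-micelle suspension for 24 consecutive days, total 0–4,608 mg/kg split into 3–48 equal doses, 3 mice per group. Lungs harvested 4 days after last dose and plated on selective OADC-7H11. CFU transformed as log10(x+1).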"}, "[4]": {"system": "Mycobacterium tuberculosis", "test": "fT>MIC for >= 1 log reduction in CFU count in Mycobacterium tuberculosis H37Rv in using simulated dose of at 100 mg assessed as time during compound concentration exceeds MIC of 0.03125 ug/ml assuming 7% unbound compound concentration by one compartment human pharmacokinetic model", "method_in_brief": "(§1)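 A one-compartment PK model was fitted to human data to get median parameters. It simulated steady-state total and free concentrations for 100, 200 or 400 mg once daily, assuming 5, 7, 10 or 15% unbound drug. Free T>MIC was computed against MICs of 0.03125–0.25 µg/ml and compared with the mouse-derived T>MIC target for 1-log10 kill.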"}, "[5]": {"system": "Mycobacterium tuberculosis", "test": "fT>MIC for >= 1 log reduction in CFU count in Mycobacterium tuberculosis H37Rv in using simulated dose of at 200 mg assessed as time during compound concentration exceeds MIC of 0.03125 ug/ml assuming 7% unbound compound concentration by one compartment human pharmacokinetic model", "method_in_brief": "as §1"}, "[6]": {"system": "Mycobacterium tuberculosis", "test": "fT>MIC for >= 1 log reduction in CFU count in Mycobacterium tuberculosis H37Rv in using simulated dose of at 400 mg assessed as time during compound concentration exceeds MIC of 0.03125 ug/ml assuming 10% unbound compound concentration by one compartment human pharmacokinetic model", "method_in_brief": "as §1"}, "[7]": {"system": "Mycobacterium tuberculosis", "test": "fT>MIC for >= 1 log reduction in CFU count in Mycobacterium tuberculosis H37Rv in using simulated dose of at 400 mg assessed as time during compound concentration exceeds MIC of 0.03125 ug/ml assuming 15% unbound compound concentration by one compartment human pharmacokinetic model", "method_in_brief": "as §1"}, "[8]": {"system": "Mycobacterium tuberculosis", "test": "fT>MIC for >= 1 log reduction in CFU count in Mycobacterium tuberculosis H37Rv in using simulated dose of at 400 mg assessed as time during compound concentration exceeds MIC of 0.06250 ug/ml assuming 7% unbound compound concentration by one compartment human pharmacokinetic model", "method_in_brief": "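Human steady-state simulation: one-compartment PK model fitted to patient data, chosen by AIC. Median PK parameters used to simulate total and free concentrations, assuming 5, 7, 10 or 15% unbound, for 100, 200 and 400 mg once daily. Free levels compared with MICs of 0.03125 to 0.25 µg/ml to give %T>MIC; T>MIC is the cumulative percentage of the dosing interval above MIC.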"}, "[9]": {"system": "Mycobacterium tuberculosis", "test": "fT>MIC for >= 1 log reduction in CFU count in Mycobacterium tuberculosis H37Rv in using simulated dose of at 400 mg assessed as time during compound concentration exceeds MIC of 0.06250 ug/ml assuming 15% unbound compound concentration by one compartment human pharmacokinetic model", "method_in_brief": "as §1"}, "[10]": {"system": "Mycobacterium tuberculosis", "test": "fT>MIC for >= 1 log reduction in CFU count in Mycobacterium tuberculosis H37Rv in using simulated dose of at 200 mg assessed as time during compound concentration exceeds MIC of 0.12500 ug/ml assuming 5% unbound compound concentration by one compartment human pharmacokinetic model", "method_in_brief": "as §1"}, "[11]": {"system": "Mycobacterium tuberculosis", "test": "fT>MIC for >= 1 log reduction in CFU count in Mycobacterium tuberculosis H37Rv in using simulated dose of at 100 mg assessed as time during compound concentration exceeds MIC of 0.12500 ug/ml assuming 10% unbound compound concentration by one compartment human pharmacokinetic model", "method_in_brief": "as §1"}, "[12]": {"system": "Mycobacterium tuberculosis", "test": "fT>MIC for >= 1 log reduction in CFU count in Mycobacterium tuberculosis H37Rv in using simulated dose of at 100 mg assessed as time during compound concentration exceeds MIC of 0.12500 ug/ml assuming 15% unbound compound concentration by one compartment human pharmacokinetic model", "method_in_brief": "as §1"}, "[13]": {"system": "Mycobacterium tuberculosis", "test": "fT>MIC for >= 1 log reduction in CFU count in Mycobacterium tuberculosis H37Rv in using simulated dose of at 200 mg assessed as time during compound concentration exceeds MIC of 0.12500 ug/ml assuming 15% unbound compound concentration by one compartment human pharmacokinetic model", "method_in_brief": "as §1"}, "[14]": {"system": "Mycobacterium tuberculosis", "test": "fT>MIC for >= 1 log reduction in CFU count in Mycobacterium tuberculosis H37Rv in using simulated dose of at 200 mg assessed as time during compound concentration exceeds MIC of 0.25000 ug/ml assuming 5% unbound compound concentration by one compartment human pharmacokinetic model", "method_in_brief": "as §1"}, "[15]": {"system": "Mycobacterium tuberculosis", "test": "fT>MIC for >= 1 log reduction in CFU count in Mycobacterium tuberculosis H37Rv in using simulated dose of at 200 mg assessed as time during compound concentration exceeds MIC of 0.25000 ug/ml assuming 10% unbound compound concentration by one compartment human pharmacokinetic model", "method_in_brief": "as §1"}, "[16]": {"system": "Mycobacterium tuberculosis", "test": "fT>MIC for >= 1 log reduction in CFU count in Mycobacterium tuberculosis H37Rv in using simulated dose of at 100 mg assessed as time during compound concentration exceeds MIC of 0.25000 ug/ml assuming 15% unbound compound concentration by one compartment human pharmacokinetic model", "method_in_brief": "as §1"}},
  "data": [
    {"smiles": "O=[N+]([O-])c1cn2c(n1)OC[C@@H](OCc1ccc(OC(F)(F)F)cc1)C2", "note": "[PRETOMANID]", "values": [
      {"measurement": "MIC", "setting": "[1]", "value": 0.06, "unit": "µg/mL"},
      {"measurement": "log10cfu", "setting": "[2]", "value": 2},
      {"measurement": "log10cfu", "setting": "[3]", "value": 2.4},
      {"measurement": "fT>MIC", "setting": "[4]", "value": 67, "unit": "%"},
      {"measurement": "fT>MIC", "setting": "[5]", "value": 100, "unit": "%"},
      {"measurement": "fT>MIC", "setting": "[6]", "value": 100, "unit": "%"},
      {"measurement": "fT>MIC", "setting": "[7]", "value": 100, "unit": "%"},
      {"measurement": "fT>MIC", "setting": "[8]", "value": 100, "unit": "%"},
      {"measurement": "fT>MIC", "setting": "[9]", "value": 100, "unit": "%"},
      {"measurement": "fT>MIC", "setting": "[10]", "value": 0, "unit": "%"},
      {"measurement": "fT>MIC", "setting": "[11]", "value": 0, "unit": "%"},
      {"measurement": "fT>MIC", "setting": "[12]", "value": 6, "unit": "%"},
      {"measurement": "fT>MIC", "setting": "[13]", "value": 67, "unit": "%"},
      {"measurement": "fT>MIC", "setting": "[14]", "value": 0, "unit": "%"},
      {"measurement": "fT>MIC", "setting": "[15]", "value": 0, "unit": "%"},
      {"measurement": "fT>MIC", "setting": "[16]", "value": 0, "unit": "%"}
    ]}
  ]
}
